Consider one molecule from ChEMBL document CHEMBL5034016 (J Med Chem, 2021).

Series [1] deals with Human immunodeficiency virus 1. As to the kind of experiment: Potency index, ratio of AL-471 EC50 to test compound EC50 for anti-HIV activity against HIV-1 NL4.3 infected in human MT4 cells assessed as reduction in virus-indued cytopathic effect preincubated with cells for 30 mins followed by viral infection and measured after 5 days by MTS assay. The series is classed as functional. As to conditions: time 120.5 hrs.

In series [2] the test system is Human immunodeficiency virus 1. The series is described as follows: Binding affinity to CM5 sensor chip immobilized recombinant HIV-1 gp120 assessed as association constant at 12.5 to 0.1 uM by SPR analysis. The note with it: dose 12.5-0.1 µM. In general terms: In SPR one partner is held on a chip, and binding of the other changes the refractive index at the surface.

For another series, the system named is rhinovirus B14. The series is described as follows: Antiviral activity against Human rhinovirus 14 infected in HeLa cells assessed as reduction in virus induced cytopathic effect. The format is functional, organism-based. The note with it: Rhinovirus B. (In general: Damage to the host cells serves as the signal in cytopathic effect assays.)
The nature of series [3]: Selectivity index, ratio of CC50 for human RD cells to EC50 for antiviral activity against Enterovirus A71 infected in human RD cells. The series is classed as toxicity, cell-based. As to conditions: read-out: Ratio CC50/EC50.
A further series concerns rhinovirus A2. The series is described as follows: Antiviral activity against Human rhinovirus 2 infected in HeLa cells assessed as reduction in virus induced cytopathic effect. The note with it: Rhinovirus A. The format is functional, organism-based.
The nature of series [4]: Inhibition of mouse mAb clone 9305 binding to HIV1 gp120 expressed in human MT4 cells by flow cytometry analysis. The series is classed as cell-based, Human immunodeficiency virus 1.
The test system of series [5] is Human immunodeficiency virus 1. As to the kind of experiment: Inhibition of HIV-1 gp120 interaction with human CD4 assessed as fold change in inhibition of viral entry at 10 to 40 nM by SPR analysis relative to AL-471. The note with it: dose 10-40 nM. In a few lines: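 His-CD4 at 2 μg/mL captured on a NiCl2-activated chip channel, with a reference channel alongside. 25 nM gp120 premixed with compound, 10 000 to 10 nM in fourfold steps, injected 2 min over both channels. Surface regenerated with 350 mM EDTA. Binding % from maximum response at injection end versus gp120 alone. Triplicate experiments.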

Series [6] concerns Human immunodeficiency virus 1. As to the kind of experiment: Potency index, ratio of AL-471 Kd to test compound Kd for binding affinity to CM5 sensor chip immobilized recombinant HIV-1 gp120 at 12.5 to 0.1 uM measured for 4 mins by SPR analysis. The note with it: dose 12.5-0.1 µM.
The nature of series [7]: Inhibition of human mAb clone 2G12 binding to HIV1 gp120 expressed in human MT4 cells by flow cytometry analysis. The series is classed as cell-based, Human immunodeficiency virus 1. On the technique in general: In flow cytometry, cells or beads pass a laser one at a time.
In series [8] the test system is Human immunodeficiency virus 1. As to the kind of experiment: Inhibition of HIV-1 gp120 interaction with human CD4 assessed as inhibition of viral entry at 10 to 40 nM by SPR analysis relative to control. As to conditions: dose 10-40 nM. The essentials: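 His-CD4 (2 μg/mL) was captured on a Ni-chelated chip (0.5 mM NiCl2 activation). 25 nM gp120 premixed with compound (10 000 to 10 nM, fourfold steps) was injected for 2 min over reference and analysis channels. Binding % used the maximum response at end of injection relative to 25 nM gp120 alone. Regeneration was with 350 mM EDTA. Run in triplicate.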

For orientation: EC50 means the concentration giving half of the maximal effect. The IC50 is the concentration that inhibits the measured activity by half. High values mean weaker potency in that assay, low ones greater potency in that assay. A word on the inhibition: it is the share of the control response that was lost under treatment. With `O=C(CCOCC(COCCC(=O)NC(Cc1c(-c2cc(C(=O)O)cc(C(=O)O)c2)[nH]c2c(-c3cc(C(=O)O)cc(C(=O)O)c3)cccc12)C(=O)O)(COCCC(=O)NC(Cc1c(-c2cc(C(=O)O)cc(C(=O)O)c2)[nH]c2c(-c3cc(C(=O)O)cc(C(=O)O)c3)cccc12)C(=O)O)COCCC(=O)NC(Cc1c(-c2cc(C(=O)O)cc(C(=O)O)c2)[nH]c2c(-c3cc(C(=O)O)cc(C(=O)O)c3)cccc12)C(=O)O)NC(Cc1c(-c2cc(C(=O)O)cc(C(=O)O)c2)[nH]c2c(-c3cc(C(=O)O)cc(C(=O)O)c3)cccc12)C(=O)O` (stereo not given), the “Ratio EC50” value in [1] is 3.5. In addition, in series [2], the ka was 3.34 10^3/M/s. For the same molecule, the EC50 in the series on rhinovirus B14 and in the series with rhinovirus A2 was over 50 µM throughout. Moreover, the selectivity ratio in [3] was 2500. Moreover, the 50% inhibitory concentration (IC50) in series [4] and in series [7] was over 100 µM in each case. Moreover, the fold change (FC) in series [5] was found to be 16. Besides, in series [6], the Ratio is 6. In addition, in series [8], the inhibition is 50%.
